Format in all cases: functional, Homo sapiens
Assay [1] concerns SW480. The experiment in a line: Cell cycle arrest in SW480 cells by accumulation at G2/M phase at 50 uM after 24 hrs by propidium iodide staining. An outline of the steps: (§1)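 SW480 human colorectal cancer cells (ATCC) grown in DMEM with 10% FBS, penicillin/streptomycin in 60 mm dishes; medium replenished at 80% confluence. Monolayers exposed 24 h to 0, 25, 50, 75 or 100 µM (DMSO stock, 0.1% DMSO final). Adherent plus floating cells fixed in PBS-methanol (1:2) ≥18 h at 4 °C, stained 30 min with 50 µg/mL PI plus RNase A.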

Assay [2] deals with SW480. The experiment in a line: Cell cycle arrest in SW480 cells by accumulation at G2/M phase at 75 uM after 24 hrs by propidium iodide staining. In short, it runs like this:
as §1

Assay [3] has as its system SW480. The experiment in a line: Cell cycle arrest in SW480 cells by accumulation at G2/M phase at 100 uM after 24 hrs by propidium iodide staining. In short, it runs like this:
as §1

The subject of assay [4] is SW480. The assay can be described thus: DNA damage assessed as accumulation in subG1 level of cell cycle arrest in SW480 cells at 25 uM after 24 hrs by propidium iodide staining. In short, it runs like this: as §1
For assay [5], the system named is SW480. The assay can be described thus: DNA damage assessed as accumulation in subG1 level of cell cycle arrest in SW480 cells at 50 uM after 24 hrs by propidium iodide staining. An outline of the steps: as §1
In assay [6] the test system is SW480. The experiment in a line: DNA damage assessed as accumulation in subG1 level of cell cycle arrest in SW480 cells at 75 uM after 24 hrs by propidium iodide staining. An outline of the steps:
as §1

Assay [7] deals with SW480. The assay can be described thus: DNA damage assessed as accumulation in subG1 level of cell cycle arrest in SW480 cells at 100 uM after 24 hrs by propidium iodide staining. In short, it runs like this:
as §1

In assay [8] the test system is SW480. The assay can be described thus: Cell cycle arrest in SW480 cells by accumulation at G1 phase at 25 uM after 24 hrs by propidium iodide staining. An outline of the steps: as §1
Assay [9] relates to SW480. The assay can be described thus: Cell cycle arrest in SW480 cells by accumulation at G1 phase at 50 uM after 24 hrs by propidium iodide staining. An outline of the steps:
as §1

Assay [10] deals with SW480. The experiment in a line: Cell cycle arrest in SW480 cells by accumulation at G1 phase at 75 uM after 24 hrs by propidium iodide staining. An outline of the steps:
as §1

Assay [11] relates to SW480. The assay can be described thus: Cell cycle arrest in SW480 cells by accumulation at G1 phase at 100 uM after 24 hrs by propidium iodide staining. In short, it runs like this: as §1
The subject of assay [12] is SW480. The experiment in a line: Cell cycle arrest in SW480 cells by accumulation at S phase at 25 uM after 24 hrs by propidium iodide staining. An outline of the steps:
as §1

Assay [13] concerns SW480. The assay can be described thus: Cell cycle arrest in SW480 cells by accumulation at S phase at 50 uM after 24 hrs by propidium iodide staining. An outline of the steps:
as §1

For assay [14], the system named is SW480. The assay can be described thus: Cell cycle arrest in SW480 cells by accumulation at S phase at 75 uM after 24 hrs by propidium iodide staining. An outline of the steps:
as §1

The test system of assay [15] is SW480. The assay can be described thus: Cell cycle arrest in SW480 cells by accumulation at S phase at 100 uM after 24 hrs by propidium iodide staining. In short, it runs like this:
as §1

Assay [16] relates to SW480. The assay can be described thus: Cell cycle arrest in SW480 cells by accumulation at G2/M phase at 25 uM after 24 hrs by propidium iodide staining. In short, it runs like this:
as §1

In the case of `CCCCCCCCCCCCC/C=C1\C(=O)O[C@@](C)(OC)[C@@H]1O` [SUBAMOLIDE A], the Activity in assay [1] is 12.8%; in [2], 13%; in assay [3], 17.7%; in [4], 8.5%; in assay [5], 25.4%; in assay [6] it was 27.3%. Further, the Activity in [7] was 64.4%; in assay [8] it was 48.2%; in assay [9], 46.3%; in assay [10], 45%; in assay [11], 52.6%; in assay [12] it was 39.6%. Moreover, the Activity in assay [13] amounted to 41%; in [14] it was 42%; in assay [15], 29.8%; in assay [16], 12.2%.

Consider `CCCCCCCCCCCCC/C=C1/C(=O)O[C@@](C)(OC)[C@@H]1O` [SUBAMOLIDE B], for which the Activity in assay [1] was determined as 16.9%; in [2] it was 20.8%; in [3] it was 16.6%; in assay [4], 6.6%; in assay [5], 23.7%; in [6] it was 47.2%. Further, the Activity in assay [7] came to 71%; in [8] it was 47.7%; in assay [9] it was 44.2%; in assay [10], 45.8%; in assay [11], 46%; in assay [12] it was 46%. In addition, the Activity in [13] is listed as 38.8%; in assay [14], 33.4%; in [15] it was 37.4%; in assay [16], 6.4%.

Take `CCCCCCCCCCCCC/C=C(/C(=O)OC)[C@H](O)C(C)=O` [SECOSUBAMOLIDE]: the Activity in [1] amounted to 11.4%; in [2], 12.8%; in assay [3] it was 17.6%; in [5], 9.1%; in [6], 23.4%; in [7], 51.8%. For the same compound, the Activity in assay [8] was 47.1%; in assay [9] it was 47.9%; in assay [10], 49%; in assay [11] it was 47.9%; in [12], 39.5%; in assay [13] it was 40.6%. The Activity in assay [14] came to 38.3%; in [15], 34.5%; in [16], 13.4%.

For `C=C1C=C(C(CCCCCCCCCCCCCC)OC)C(=O)O1` (stereo not drawn) [SUBAMOLIDE C], the Activity was 11.3% in assay [1]; 12.4% in assay [2]; 19.3% in assay [3]; 6.1% in assay [4]; 11% in assay [5]; 34.6% in assay [6]. Besides, the Activity in assay [7] amounted to 38.8%; in [8], 44.4%; in assay [9] it was 47.6%; in assay [10], 44.5%; in [11], 47.8%; in assay [12], 45.8%. Besides, the Activity in assay [13] was found to be 41.2%; in assay [14], 43.1%; in assay [15], 33%; in [16], 9.8%.

Values taken from ChEMBL document CHEMBL1139209, “Cytotoxic constituents of the stems of Cinnamomum subavenium” (2007).
